Measured values of several laboratories.
Lines come from different studies, so protocols differ.

Structure (SMILES)	test	system	setting	quantity	value
CCONC(=O)N1CCC[C@H](C(=O)NCc2nc(-c3ccc(C#N)cc3)cs2)C1	metabolic stability	human, liver microsomes	0.5 µM	microsomal CLint	9 µL/min/mg
C[C@@H](Oc1ccc(S(C)(=O)=O)cc1C(=O)N1C[C@@H]2C[C@]2(c2cc(C(F)(F)F)on2)C1)C(F)(F)F	–	human, plasma	oral, 10 mg, single dose, fasted	CL/F	82.9 mL/min
CC1(C)NC(=O)N(c2ccc3c(c2)OC(F)(F)O3)C1=O	HPLC	–	pH 7.4	chromatographic logD	2.5
Cc1cc(S(=O)(=O)N[C@H]2CC[C@H](CN3CCN(c4ccc(C5CCC(=O)NC5=O)c(Cl)c4)CC3)CC2)ccc1Nc1ncc(C(F)(F)F)c(N2CCC[C@](C)(O)C2)n1 (stereo partly drawn)	metabolic stability	human, liver microsomes	1 µM	scaled CLint	20 mL/min/kg
CC1(C)NC(=O)N(c2cccc(C(F)(F)F)n2)C1=O	HPLC	–	pH 7.4	chromatographic logD	1.6
C[C@]1(O)CCCN(c2nc(Nc3ccc(S(=O)(=O)N[C@@H]4CCN(CC5CCN(c6ccc(C7CCC(=O)NC7=O)cc6F)CC5)C[C@H]4F)cc3F)ncc2C(F)(F)F)C1 (stereo partly drawn)	metabolic stability	human, liver microsomes	1 µM	scaled CLint	22 mL/min/kg
FC(F)(F)c1cc(Nc2ncnc3ccc(-c4cccc(N5CCOCC5)c4)cc23)ccc1Cl	shake flask	aqueous buffer	pH 7.4	logD	> 4.1
Cc1cc(S(=O)(=O)N[C@H]2CC[C@H](N3CCN(CC4CCN(c5cccc6c5n(C)c(=O)n6C5CCC(=O)NC5=O)CC4)CC3)CC2)ccc1Nc1ncc(C(F)(F)F)c(N2CCC[C@](C)(O)C2)n1 (stereo partly drawn)	metabolic stability	human, liver microsomes	1 µM	scaled CLint	33 mL/min/kg
O=c1c2ccc(Oc3ccc(OC(F)(F)F)cc3)cc2[nH]c2ccc(Cl)c(F)c12	metabolic stability	human, liver microsomes	1 µM, pH 7.4	microsomal CLint	9.02 µL/min/mg
OC[C@H]1O[C@@H](c2cc(Cc3ccc(C4CC4)cc3)c(Cl)c3c2CCO3)[C@H](O)[C@@H](O)[C@@H]1O	–	human, plasma	oral, 0.3 mg, single dose, fasted	CL/F	157 mL/min
C[C@H]1CN(CC2CCN(c3ccc(C4CCC(=O)NC4=O)cc3F)CC2)CC[C@H]1NS(=O)(=O)c1ccc(Nc2ncc(C(F)(F)F)c(N3CCC[C@](C)(O)C3)n2)c(F)c1 (stereo partly drawn)	metabolic stability	human, liver microsomes	1 µM	scaled CLint	23 mL/min/kg
O=c1c2ccc(Oc3ccc(OC(F)(F)F)cc3)cc2[nH]c2cc(F)c(Cl)cc12	metabolic stability	human, liver microsomes	1 µM, pH 7.4	microsomal CLint	2.59 µL/min/mg
c1cc(-c2ccc3ncnc(Nc4ncco4)c3c2)cc(N2CC3CCC(C2)O3)c1	shake flask	aqueous buffer	pH 7.4	logD	> 3.6
CC1(C)NC(=O)N(c2ccc(F)c(F)c2)C1=O	HPLC	–	pH 7.4	chromatographic logD	1.8
O=c1c2c([nH]c3cc(OC(F)(F)F)ccc13)CCCC2	metabolic stability	human, liver microsomes	1 µM, pH 7.4	microsomal CLint	173 µL/min/mg
O=C(NCc1nc(-c2ccc(C(F)(F)F)cc2)cs1)[C@H]1CCCN(C(=O)COCCN2CCCC2)C1	metabolic stability	human, liver microsomes	0.5 µM	microsomal CLint	14 µL/min/mg
COc1ccc2c(c1)CN(C(=O)CCN1CCC(Cc3ccccc3)CC1)CC[S@@+]2[O-]	–	male human, plasma	intravenous, 0.01 mg/kg, healthy volunteers	clearance	235 mL/min

Structure (SMILES)	test	system	setting	quantity	value
Cc1cc(S(=O)(=O)NC2CC(N3CCN(CC4CCN(c5ccc6c(c5F)n(C)c(=O)n6C5CCC(=O)NC5=O)CC4)CC3)C2)ccc1Nc1ncc(C(F)(F)F)c(N2CCCC(C)(O)C2)n1 (stereo not drawn)	metabolic stability	human, liver microsomes	1 µM	scaled CLint	22 mL/min/kg
CC(C)(N)COCC(=O)N1CCC[C@H](C(=O)NCc2nc(-c3ccc(C(F)(F)F)cc3)cs2)C1	metabolic stability	human, liver microsomes	0.5 µM	scaled CLint	< 4 mL/min/kg
CC1(C)NC(=O)N(c2cc(C(F)(F)F)c(F)cc2C#N)C1=O	HPLC	–	pH 7.4	chromatographic logD	2.8
Cc1cc(S(=O)(=O)NC2CC(N3CC[C@@H](OC4CN(c5cccc6c5n(C)c(=O)n6C5CCC(=O)NC5=O)C4)[C@H](F)C3)C2)ccc1Nc1ncc(C(F)(F)F)c(N2CCC[C@](C)(O)C2)n1 (stereo partly drawn)	metabolic stability	rat, liver microsomes	1 µM	scaled CLint	23 mL/min/kg
CC1(C(F)F)NC(=O)N(c2ccc(F)c(C(F)(F)F)c2)C1=O (stereo not drawn)	HPLC	–	pH 7.4	chromatographic logD	3.2
Cc1cc(S(=O)(=O)NC2CC(N3CCN(CC4CCN(c5ccc(NC6CCC(=O)NC6=O)cc5C)CC4)CC3)C2)ccc1Nc1ncc(C(F)(F)F)c(N2CCC[C@](C)(O)C2)n1 (stereo partly drawn)	metabolic stability	rat, liver microsomes	1 µM	scaled CLint	< 21 mL/min/kg
CCOCC(=O)N1CC[C@@H](C)[C@H](C(=O)NCc2nc(-c3ccc(C)nc3)cs2)C1 (racemic)	metabolic stability	male Sprague-Dawley rat, liver microsomes	0.5 µM	microsomal CLint	53 µL/min/mg
c1cc(-c2ccc3ncnc(NC4CCOCC4)c3c2)cc(N2CCOCC2)c1	shake flask	aqueous buffer	pH 7.4	logD	3.3
CCOCC(=O)N1CCC[C@H](C(=O)NCc2nc(-c3ccc(C#N)nc3)cs2)C1	metabolic stability	male Sprague-Dawley rat, liver microsomes	0.5 µM	microsomal CLint	11 µL/min/mg
c1coc(Nc2ncnc3ccc(-c4cncc(N5CCOCC5)n4)cc23)n1	shake flask	aqueous buffer	pH 7.4	logD	3.5
CCONC(=O)N1CCC[C@H](C(=O)N[C@@H](C)c2nc(-c3ccc(C#N)cc3)cs2)C1	metabolic stability	male Sprague-Dawley rat, liver microsomes	0.5 µM	microsomal CLint	36 µL/min/mg
CC1(C)NC(=O)N(c2ccc(F)c(CC(F)(F)F)c2)C1=O	HPLC	–	pH 7.4	chromatographic logD	2.7
COCC(=O)N1CCC[C@H](C(=O)NCc2nc(-c3ccccc3)cs2)C1	metabolic stability	male Sprague-Dawley rat, hepatocytes	0.5 µM	scaled CLint	32 mL/min/kg
O=C1NC(CF)(CF)C(=O)N1c1ccc(F)c(C(F)(F)F)c1	HPLC	–	pH 7.4	chromatographic logD	3
NCCOCC(=O)N1CCC[C@H](C(=O)NCc2nc(-c3ccc(C(F)(F)F)cc3)cs2)C1	metabolic stability	male Sprague-Dawley rat, hepatocytes	0.5 µM	scaled CLint	< 4.2 mL/min/kg
CC1(C)NC(=O)N(c2ccc(F)c(Br)c2)C1=O	HPLC	–	pH 7.4	chromatographic logD	2.4
